This passage reports MIC results from ChEMBL document CHEMBL1151705, “Novel azalides derived from 16-membered macrolides. Part II: Isolation of the linear 9-formylcarboxylic acid and its sequential macrocyclization with an amino alcohol or an azidoamine” (2008).

The structures appear in SMILES notation. In brackets after ≈: the same amount, converted by molar mass.

Common to all, as to format: functional
For test [1], the system named is Streptococcus pneumoniae. Nature of the test: Antimicrobial activity against drug-susceptible Streptococcus pneumoniae DP1 Type1 after 20 hrs by agar dilution method. The note with it: Streptococcus pneumoniae, 20 h; read-out: MIC. The essentials:
(§1)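 Streptococci, H. influenzae and M. catarrhalis were precultured on blood agar plates. Suspensions of about 10⁶ CFU/ml were inoculated onto sensitivity disk agar supplemented with 5% horse blood and incubated at 37 °C for 20 h. MIC was read as the lowest drug concentration with no visible growth.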

Test [2] has as its system Streptococcus pneumoniae. The test is described as follows: Antimicrobial activity against Streptococcus pneumoniae 10 expressing mefA after 20 hrs by agar dilution method. The note with it: Streptococcus pneumoniae, 20 h; read-out: MIC. The essentials:
as §1
(Agar dilution tests growth on a series of plates holding different concentrations.)

Test [3] concerns Staphylococcus aureus. The test is described as follows: Antimicrobial activity against Staphylococcus aureus 4 constitutively expressing ermA after 20 hrs by agar dilution method. The method, boiled down: (§2)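 Agar dilution MIC. S. aureus seed culture was grown in sensitivity test broth. Cell suspension (about 10⁶ CFU/ml) was inoculated onto sensitivity disk agar with 5% horse blood and incubated at 37 °C for 20 h. MIC was the lowest drug concentration that prevented visible growth.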

The subject of test [4] is Moraxella catarrhalis. Nature of the test: Antimicrobial activity against drug-susceptible Moraxella catarrhalis 2 after 20 hrs by agar dilution method. The settings on record: Moraxella catarrhalis, 20 h; read-out: MIC. The method, boiled down: as §1
The subject of test [5] is Streptococcus pyogenes. The test is described as follows: Antimicrobial activity against Streptococcus pyogenes 2 constitutively expressing ermB after 20 hrs by agar dilution method. The essentials: as §1
Test [6] deals with Staphylococcus aureus. The test is described as follows: Antimicrobial activity against Staphylococcus aureus 6 expressing inducible ermB after 20 hrs by agar dilution method. The essentials: as §2
For test [7], the system named is Streptococcus pneumoniae. The test is described as follows: Antimicrobial activity against Streptococcus pneumoniae 8 expressing inducible ermB after 20 hrs by agar dilution method. The settings on record: Streptococcus pneumoniae, 20 h; read-out: MIC. The essentials: as §1
Test [8] has as its system Staphylococcus aureus. The test is described as follows: Antimicrobial activity against drug-susceptible Staphylococcus aureus 2 after 20 hrs by agar dilution method. The note with it: Staphylococcus aureus, 20 h; read-out: MIC. The method, boiled down: as §2
Test [9] has as its system Haemophilus influenzae. The test is described as follows: Antimicrobial activity against drug-susceptible Haemophilus influenzae 4 after 20 hrs by agar dilution method. The settings on record: Haemophilus influenzae, 20 h; read-out: MIC. The essentials: as §1
Test [10] deals with Staphylococcus aureus. Nature of the test: Antimicrobial activity against Staphylococcus aureus 5 expressing inducible ermB after 20 hrs by agar dilution method. The settings on record: Staphylococcus aureus, 20 h; read-out: MIC. The essentials: as §2
The test system of test [11] is Streptococcus pneumoniae. Nature of the test: Antimicrobial activity against Streptococcus pneumoniae 9 expressing mefA after 20 hrs by agar dilution method. The note with it: Streptococcus pneumoniae, 20 h; read-out: MIC. The method, boiled down: as §1
Test [12] concerns Haemophilus influenzae. The test is described as follows: Antimicrobial activity against drug-susceptible Haemophilus influenzae 1 after 20 hrs by agar dilution method. The settings on record: Haemophilus influenzae, 20 h; read-out: MIC. The essentials: as §1
For test [13], the system named is Streptococcus pyogenes. The test is described as follows: Antimicrobial activity against Streptococcus pyogenes 3 expressing mefA after 20 hrs by agar dilution method. The settings on record: Streptococcus pyogenes, 20 h; read-out: MIC. The method, boiled down: as §1
The subject of test [14] is Streptococcus pneumoniae. Nature of the test: Antimicrobial activity against drug-susceptible Streptococcus pneumoniae 2 after 20 hrs by agar dilution method. The note with it: Streptococcus pneumoniae, 20 h; read-out: MIC. The method, boiled down: as §1
The test system of test [15] is Streptococcus pneumoniae. The test is described as follows: Antimicrobial activity against Streptococcus pneumoniae 7 expressing inducible ermB after 20 hrs by agar dilution method. The note with it: Streptococcus pneumoniae, 20 h; read-out: MIC. The method, boiled down: as §1
Test [16] has as its system Staphylococcus aureus. The test is described as follows: Antimicrobial activity against drug-susceptible Staphylococcus aureus 209P JC-1 after 20 hrs by agar dilution method. The note with it: Staphylococcus aureus, 209P, 20 h; read-out: MIC. The method, boiled down: as §2
Test [17] relates to Streptococcus pneumoniae. Nature of the test: Antimicrobial activity against Streptococcus pneumoniae 5 constitutively expressing ermB/mefA after 20 hrs by agar dilution method. The note with it: Streptococcus pneumoniae, 20 h; read-out: MIC. The method, boiled down: as §1
Test [18] has as its system Haemophilus influenzae. Nature of the test: Antimicrobial activity against drug-susceptible Haemophilus influenzae 2 after 20 hrs by agar dilution method. The note with it: Haemophilus influenzae, 20 h; read-out: MIC. The essentials: as §1
Test [19] relates to Moraxella catarrhalis. The test is described as follows: Antimicrobial activity against drug-susceptible Moraxella catarrhalis 1 after 20 hrs by agar dilution method. The note with it: Moraxella catarrhalis, 20 h; read-out: MIC. The essentials:
as §1

Test [20] deals with Haemophilus influenzae. The test is described as follows: Antimicrobial activity against drug-susceptible Haemophilus influenzae 3 after 20 hrs by agar dilution method. The settings on record: Haemophilus influenzae, 20 h; read-out: MIC. The essentials:
as §1

Test [21] has as its system Streptococcus pyogenes. The test is described as follows: Antimicrobial activity against drug-susceptible Streptococcus pyogenes 1 after 20 hrs by agar dilution method. The note with it: Streptococcus pyogenes, 20 h; read-out: MIC. The essentials: as §1
In test [22] the test system is Staphylococcus aureus. Nature of the test: Antimicrobial activity against drug-susceptible Staphylococcus aureus 3 after 20 hrs by agar dilution method. The settings on record: Staphylococcus aureus, 20 h; read-out: MIC. The method, boiled down: as §2
The subject of test [23] is Streptococcus pneumoniae. Nature of the test: Antimicrobial activity against Streptococcus pneumoniae 6 constitutively expressing ermB after 20 hrs by agar dilution method. The settings on record: Streptococcus pneumoniae, 20 h; read-out: MIC. The essentials: as §1

`CCOC(=O)[C@H]1[C@H](C)O[C@@H](O[C@H]2[C@H](N(C)C)[C@@H](O)[C@H](O[C@H]3[C@@H](CC=O)C[C@@H](C)[C@@H](OC(C)=O)CN(CCCCc4ccccc4)CCCOC(=O)C[C@@H](OC(=O)CC)[C@@H]3OC)O[C@@H]2C)C[C@@]1(C)OC(C)=O`: the MIC was 0.25 µg/mL (≈ 0.248 µM) with Streptococcus pneumoniae [1]; 0.25 µg/mL (≈ 0.248 µM) with Streptococcus pneumoniae [2]; above 128 µg/mL against Staphylococcus aureus [3]; 0.5 µg/mL (≈ 0.496 µM) with Moraxella catarrhalis [4]; above 128 µg/mL against Streptococcus pyogenes [5]; 1 µg/mL (≈ 0.993 µM) against Staphylococcus aureus [6]. Besides, the MIC in the test with Streptococcus pneumoniae [7] is 32 µg/mL (≈ 31.8 µM); in the test on Staphylococcus aureus [8] it was 1 µg/mL (≈ 0.993 µM); in the test with Haemophilus influenzae [9], 8 µg/mL (≈ 7.94 µM); with Staphylococcus aureus [10], 0.5 µg/mL (≈ 0.496 µM); with Streptococcus pneumoniae [11], 0.5 µg/mL (≈ 0.496 µM); with Haemophilus influenzae [12], above 128 µg/mL. Besides, the MIC is 0.25 µg/mL (≈ 0.248 µM) in the test with Streptococcus pyogenes [13]; 0.25 µg/mL (≈ 0.248 µM) in the test with Streptococcus pneumoniae [14]; 8 µg/mL (≈ 7.94 µM) in the test with Streptococcus pneumoniae [15]; 0.5 µg/mL (≈ 0.496 µM) in the test with Staphylococcus aureus [16]; above 128 µg/mL in the test with Streptococcus pneumoniae [17]; 2 µg/mL (≈ 1.99 µM) in the test on Haemophilus influenzae [18]. In addition, the MIC in the test with Moraxella catarrhalis [19] worked out at 0.25 µg/mL (≈ 0.248 µM); with Haemophilus influenzae [20], 4 µg/mL (≈ 3.97 µM); in the test on Streptococcus pyogenes [21] it was 0.25 µg/mL (≈ 0.248 µM); with Staphylococcus aureus [22], 0.5 µg/mL (≈ 0.496 µM).

Regarding `CCOC(=O)[C@H]1[C@H](C)O[C@@H](O[C@H]2[C@H](N(C)C)[C@@H](O)[C@H](O[C@H]3[C@@H](CC=O)C[C@@H](C)[C@@H](O)CN(CCCCc4ccccc4)CC[C@@H](C)OC(=O)C[C@@H](OC(=O)CC)[C@@H]3OC)O[C@@H]2C)C[C@@]1(C)OC(C)=O`, the MIC in the test with Streptococcus pneumoniae [1] was 0.06 µg/mL (≈ 0.0613 µM); in the test with Streptococcus pneumoniae [2] it was 0.06 µg/mL (≈ 0.0613 µM); in the test on Staphylococcus aureus [3], above 128 µg/mL; with Moraxella catarrhalis [4], 0.25 µg/mL (≈ 0.255 µM); with Streptococcus pyogenes [5], above 128 µg/mL; against Staphylococcus aureus [6], 0.5 µg/mL (≈ 0.511 µM). The MIC in the test with Streptococcus pneumoniae [7] was found to be 8 µg/mL (≈ 8.17 µM); with Staphylococcus aureus [8], 0.5 µg/mL (≈ 0.511 µM); in the test with Haemophilus influenzae [9], 8 µg/mL (≈ 8.17 µM); in the test on Staphylococcus aureus [10], 0.5 µg/mL (≈ 0.511 µM); in the test on Streptococcus pneumoniae [11] it was 0.06 µg/mL (≈ 0.0613 µM); in the test with Haemophilus influenzae [12], 32 µg/mL (≈ 32.7 µM). Also, the MIC with Streptococcus pyogenes [13] was 0.13 µg/mL (≈ 0.133 µM); with Streptococcus pneumoniae [14], 0.13 µg/mL (≈ 0.133 µM); in the test on Streptococcus pneumoniae [15], 8 µg/mL (≈ 8.17 µM); in the test on Staphylococcus aureus [16], 0.13 µg/mL (≈ 0.133 µM); with Streptococcus pneumoniae [17] it was 128 µg/mL (≈ 131 µM); in the test with Streptococcus pneumoniae [23], above 128 µg/mL. Besides, the MIC in the test with Haemophilus influenzae [18] came out at 1 µg/mL (≈ 1.02 µM); in the test with Moraxella catarrhalis [19] it was 0.13 µg/mL (≈ 0.133 µM); with Haemophilus influenzae [20], 4 µg/mL (≈ 4.08 µM); in the test with Streptococcus pyogenes [21] it was 0.06 µg/mL (≈ 0.0613 µM); in the test on Staphylococcus aureus [22], 0.25 µg/mL (≈ 0.255 µM).

On to `CCOC(=O)[C@H]1[C@H](C)O[C@@H](O[C@H]2[C@H](N(C)C)[C@@H](O)[C@H](O[C@H]3[C@@H](CC=O)C[C@@H](C)[C@@H](OC(C)=O)CN(CCCCc4ccccc4)CC[C@@H](C)OC(=O)C[C@@H](OC(=O)CC)[C@@H]3OC)O[C@@H]2C)C[C@@]1(C)OC(C)=O`, for which the MIC in the test on Streptococcus pneumoniae [1] was 0.25 µg/mL (≈ 0.245 µM); in the test with Streptococcus pneumoniae [2] it was 0.25 µg/mL (≈ 0.245 µM); against Staphylococcus aureus [3], above 128 µg/mL; in the test with Moraxella catarrhalis [4], 0.5 µg/mL (≈ 0.49 µM); in the test on Streptococcus pyogenes [5], above 128 µg/mL; in the test with Staphylococcus aureus [6] it was 1 µg/mL (≈ 0.979 µM). Besides, the MIC was above 128 µg/mL in the test on Streptococcus pneumoniae [7]; 1 µg/mL (≈ 0.979 µM) in the test with Staphylococcus aureus [8]; 16 µg/mL (≈ 15.7 µM) with Haemophilus influenzae [9]; 0.5 µg/mL (≈ 0.49 µM) in the test on Staphylococcus aureus [10]; 0.5 µg/mL (≈ 0.49 µM) in the test on Streptococcus pneumoniae [11]; above 128 µg/mL in the test with Haemophilus influenzae [12]. In addition, the MIC in the test on Streptococcus pyogenes [13] is 0.5 µg/mL (≈ 0.49 µM); with Streptococcus pneumoniae [14] it was 0.25 µg/mL (≈ 0.245 µM); with Streptococcus pneumoniae [15], above 128 µg/mL; in the test on Staphylococcus aureus [16], 0.5 µg/mL (≈ 0.49 µM); in the test on Streptococcus pneumoniae [17] it was above 128 µg/mL; in the test on Streptococcus pneumoniae [23], above 128 µg/mL. Further, the MIC came out at 2 µg/mL (≈ 1.96 µM) in the test on Haemophilus influenzae [18]; 0.25 µg/mL (≈ 0.245 µM) with Moraxella catarrhalis [19]; 16 µg/mL (≈ 15.7 µM) with Haemophilus influenzae [20]; 0.25 µg/mL (≈ 0.245 µM) with Streptococcus pyogenes [21]; 0.5 µg/mL (≈ 0.49 µM) in the test with Staphylococcus aureus [22].
